Laboratory results published in ChEMBL document CHEMBL1123024, “5,6-Diaryl-2,3-dihydroimidazo[2,1-b]thiazoles: a new class of immunoregulatory antiinflammatory agents” (1985).

Columns and labels:
Assay type in all cases: functional
[1] = test system: Rattus norvegicus; assay: The compound was tested for percent change in immune R16 inflammatory lesions in rat adjuvant-induced arthritis at 50 mg/kg
How it was run: (§1)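 Male Wistar rats received 0.75 mg M. butyricum in paraffin oil intradermally into the left hindpaw. Compounds were given daily po in 0.5% tragacanth from the injection day for 17 days, skipping days 4, 5, 11 and 12. Leg volumes were read by mercury displacement: left leg on day 3, both legs on day 16. Eight treated rats vs 16 vehicle controls; Student's t test. ED25 is the dose giving a 25% volume decrease, from at least three doses, with 95% limits by Fieller's theorem.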

[2] = species on record: Mus musculus; assay: Immunoregulatory activity against mouse contact sensitivity was evaluated as percent change
How it was run: (§2)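 Male C57B1/6 mice were sensitized with 0.1 mL of 5% oxazolone in absolute ethanol on the clipped abdomen. At 45 h the left hind leg was challenged with 5% oxazolone. Compound was given po in 0.5% tragacanth. Edema was read plethysmographically 24 h later as left minus right leg volume. Six mice vs eight controls; Student's t test.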

[3] = test system: Rattus norvegicus; assay: Percent change in nonimmune L3 inflammatory lesions in rat adjuvant-induced arthritis at 50 mg/kg; how it was run: as §1
[4] = test system: Rattus norvegicus; assay: Percent change in nonimmune L16 inflammatory lesions in rat adjuvant-induced arthritis at 50 mg/kg; how it was run: as §1
[5] = test system: Rattus norvegicus; assay: Percent change in immune R16 inflammatory lesions in rat adjuvant-induced arthritis at 50 mg/kg; how it was run: as §1
[6] = test system: Rattus norvegicus; assay: Compound was tested by carrageenan -induced paw edema for percent change in paw volume of control sham operated rats at 100 mg/kg.
How it was run: (§3)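 Normal, adrenalectomized or sham-operated Lewis rats were dosed po in 0.5% tragacanth, hydrated. 1 h later paw volume was read, then […] of 1% carrageenan in 0.9% saline was injected into the right hindpaw plantar surface. Volume was re-read at 3 h. Percent change, treated vs control; Student's t test.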

[7] = test system: Rattus norvegicus; assay: Compound was tested by carrageenan -induced paw edema for percent change in paw volume of control sham operated rats at 50 mg/kg.; how it was run: as §3
[8] = test system: Rattus norvegicus; assay: The compound was tested for percent change in nonimmune L3 inflammatory lesions in rat adjuvant-induced arthritis at 50 mg/kg; how it was run: as §1
[9] = species on record: Mus musculus; assay: Immunoregulatory activity against oxazolone induced mouse contact sensitivity was evaluated as percent change; the % change in Not statistically Significant; how it was run: as §2
[10] = test system: Rattus norvegicus; assay: Compound was tested by carrageenan -induced paw edema for percent change in paw volume of control sham operated rats at 50 mg/kg; the % change was Not statistically significant; how it was run: as §3
[11] = test system: Rattus norvegicus; assay: The compound was tested for percent change in nonimmune L16 inflammatory lesions in rat adjuvant-induced arthritis at 50 mg/kg; how it was run: as §1

Compound | Change [1] [%] | Change [2] [%] | Change [3] [%] | Change [4] [%] | Change [5] [%] | Change [6] [%] | Change [7] [%] | Change [8] [%] | Change [9] [%] | Change [10] [%] | Change [11] [%]
CC(=O)Nc1ccc(-c2nc3n(c2-c2ccc(NC(C)=O)cc2)CCS3)cc1 | 12 | 78 | 3 | -1 | – | – | – | – | – | – | –
CCSc1nc(-c2ccc(OC)cc2)c(-c2ccc(OC)cc2)n1CC | – | 65 | -6 | -9 | -8 | – | – | – | – | – | –
COc1ccc(-c2cn3c(n2)SCC3)cc1 | – | 132 | -3 | -10 | -16 | – | – | – | – | – | –
Fc1cccc(-c2nc3n(c2-c2cccc(F)c2)CCS3)c1 | – | 22 | -1 | -1 | 3 | – | – | – | – | – | –
COc1ccc(-c2nc(SC)[nH]c2-c2ccc(OC)cc2)cc1 | – | 52 | -29 | -45 | -38 | – | – | – | – | – | –
FC(F)(F)COc1ccc(-c2nc3n(c2-c2ccc(OCC(F)(F)F)cc2)CCS3)cc1 | – | 26 | -13 | -20 | -3 | – | – | – | – | – | –
COc1ccc(-c2nc(SC)n(C)c2-c2ccc(OC)cc2)cc1 | – | 150 | -24 | -31 | -35 | – | – | – | – | – | –
c1ccc2c(c1)nc1n2CCS1 | – | 51 | -18 | -2 | 7 | – | – | – | – | – | –
COc1ccc(-c2nc3n(c2-c2ccc(OC)c(OC)c2)CCS3)cc1OC | – | 48 | 0 | -2 | 5 | – | – | – | – | – | –
Clc1ccc(-c2nc3n(c2-c2ccc(Cl)cc2)CCS3)cc1 | – | 43 | -18 | -35 | -38 | – | – | – | – | – | –
Brc1ccc(-c2nc3n(c2-c2ccc(Br)cc2)CCS3)cc1 | – | 71 | -25 | -42 | -46 | – | – | – | – | – | –
COc1ccc(-c2nc3n(c2-c2ccccc2)CCS3)cc1 | – | 26 | -5 | -10 | 1 | – | – | – | – | – | –
CCOc1ccc(-c2nc3n(c2-c2ccc(OCC)cc2)CCS3)cc1 | – | 150 | -22 | -34 | -32 | – | – | – | – | – | –
Fc1ccc(-c2nc3n(c2-c2ccc(F)cc2)CCS3)cc1 | – | 79 | -39 | -36 | -49 | – | – | – | – | – | –
C=CCOc1ccc(-c2nc3n(c2-c2ccc(OCC=C)cc2)CCS3)cc1 | – | 71 | -2 | -2 | -21 | – | – | – | – | – | –
COc1ccc(-c2c(-c3ccccc3)nc3n2CCS3)cc1 | – | 112 | -15 | -11 | -6 | – | – | – | – | – | –
CCN(C)c1ccc(-c2nc3n(c2-c2ccc(N(C)CC)cc2)CCS3)cc1 | – | 69 | -31 | -41 | -36 | – | – | – | – | – | –
COc1ccccc1-c1nc2n(c1-c1ccccc1OC)CCS2 | – | 95 | 0 | -5 | -7 | – | – | – | – | – | –
COc1ccc(-c2nc3n(c2-c2ccc(OC)c(F)c2)CCS3)cc1F | – | 88 | 1 | 0 | -3 | – | – | – | – | – | –
c1ccc(-c2nc3n(c2-c2ccccc2)CCS3)cc1 | – | – | -12 | -4 | -4 | -7 | -9 | – | – | – | –
COc1ccc(-c2nc3n(c2-c2ccc(OC)cc2)CCCS3)cc1 | – | 30 | -2 | -4 | -20 | – | – | – | – | – | –
Nc1ccc(-c2nc3n(c2-c2ccc(N)cc2)CCS3)cc1 | – | 36 | -15 | -10 | 0 | – | – | – | – | – | –
C[S+]([O-])c1ccc(-c2nc3n(c2-c2ccc([S+](C)[O-])cc2)CC[S+]3[O-])cc1 (stereo not drawn) | -47 | – | – | – | – | – | – | -27 | 38 | 10 | -44
COc1ccc(-c2nc3n(c2-c2ccccc2)CCS3)cc1OC | – | 82 | 8 | -1 | -6 | – | – | – | – | – | –
